Active and inactive are the calls of the source. The calls are words filed in the database; no cut-off is given here.
Columns and labels:
[1] = (§1) Tested in vitro for intrinsic activity relative to quinpirole
Outline: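 Human D2 receptor (long form) expressed by transfection in GH4C1 cells. Agonism was read as inhibition of forskolin-stimulated cAMP accumulation. Intrinsic activity was the maximal response expressed relative to the maximal response of the full D2 agonist quinpirole.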

D(2) dopamine receptor [2] = target: D(2) dopamine receptor (Homo sapiens, UniProt P14416); assay: In vitro inhibition of forskolin-stimulated cAMP accumulation in GH4C1 cells transfected with the human Dopamine D2 receptor; format: functional, cell-based, GH4-C1
D(2) dopamine receptor [3] = target: D(2) dopamine receptor (Rattus norvegicus, UniProt P61169); assay: Binding affinity towards Dopamine D2 receptor from rat striatal membranes, using [3H]- spiperone as radioligand
Outline: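 Displacement of [3H]spiperone (0.2 nM, final) from rat striatal membranes; nonspecific binding defined with (+)-butaclamol (1 μM). Four to six concentrations, each run in triplicate; IC50 obtained by nonlinear regression.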

Mus musculus [4] = species: Mus musculus; assay: Tested for the inhibition of Spontaneous locomotor activity; format: functional
Outline: (§2)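 Mice dosed ip, then immediately tested for 1 h of exploratory locomotion in darkened cylindrical photobeam chambers. Activity expressed as percent of vehicle-treated animals. ED50 (95% confidence range) derived from three to six doses, 6–18 animals per dose.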

[5] = as §1
Outline: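 GH4C1 cells transfected with human D2 receptor (long form); agonism read as inhibition of forskolin-stimulated cAMP accumulation. Intrinsic activity = maximal response relative to the full D2 agonist quinpirole (set at 1.0).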

Mus musculus [6] = assay: Tested for the inhibition of Spontaneous locomotor activity; Not active, ED50 > 30 mg/kg; format: functional, organism-based; design: dose 30 mg/kg; outline: as §2

Chain of D(2) dopamine receptor (Rattus norvegicus, UniProt P61169) (P61169 whole entry): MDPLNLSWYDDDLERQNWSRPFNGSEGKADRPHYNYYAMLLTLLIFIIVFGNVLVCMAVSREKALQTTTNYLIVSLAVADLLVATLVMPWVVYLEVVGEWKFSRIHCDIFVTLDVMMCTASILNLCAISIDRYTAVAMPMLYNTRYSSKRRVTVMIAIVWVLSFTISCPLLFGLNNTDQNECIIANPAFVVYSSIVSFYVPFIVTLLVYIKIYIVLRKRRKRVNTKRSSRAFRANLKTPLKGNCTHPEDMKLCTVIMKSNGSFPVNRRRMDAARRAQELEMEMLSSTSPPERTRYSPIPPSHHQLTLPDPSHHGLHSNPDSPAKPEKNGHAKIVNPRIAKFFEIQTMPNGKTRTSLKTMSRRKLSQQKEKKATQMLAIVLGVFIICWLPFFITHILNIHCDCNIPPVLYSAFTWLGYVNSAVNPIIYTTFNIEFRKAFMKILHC
Chain of D(2) dopamine receptor (Homo sapiens, UniProt P14416) (P14416 whole entry): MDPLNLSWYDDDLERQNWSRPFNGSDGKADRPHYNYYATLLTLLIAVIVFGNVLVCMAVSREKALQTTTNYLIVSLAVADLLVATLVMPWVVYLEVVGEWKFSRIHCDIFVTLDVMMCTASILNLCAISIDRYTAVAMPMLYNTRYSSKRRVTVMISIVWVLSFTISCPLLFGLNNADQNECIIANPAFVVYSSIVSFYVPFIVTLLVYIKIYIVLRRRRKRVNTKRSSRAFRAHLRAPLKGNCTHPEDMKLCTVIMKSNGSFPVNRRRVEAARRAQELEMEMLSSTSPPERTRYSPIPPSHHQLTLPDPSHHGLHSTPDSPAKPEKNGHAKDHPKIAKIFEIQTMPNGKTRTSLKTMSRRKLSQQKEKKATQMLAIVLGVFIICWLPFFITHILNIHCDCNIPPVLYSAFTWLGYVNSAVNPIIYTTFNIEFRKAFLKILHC

EC50 (D(2) dopamine receptor [2]) [nM] | IC50 (D(2) dopamine receptor [3]) [nM] | Intrinsic activity [5] | SMILES | Intrinsic activity [1] | ED50 (Mus musculus [4]) [mg/kg] | ED50 (Mus musculus [6])
 |  |  | CCCN1CCC[C@@H]2Cc3n[nH]cc3C[C@H]21 (single isomer, unassigned) [QUINPIROLE] | 1 |  | 
4.9 | 443 | 0.83 | O=C(N[C@H]1CC[C@H](CCN2CCN(c3ccccn3)CC2)CC1)c1ccccc1 |  | 0.16 | 
> 1000 | 7100 |  | O=C(N[C@H]1CC[C@H]2C[C@H](N3CCN(c4ccccn4)CC3)CC[C@@H]2C1)c1ccccc1 |  |  | inactive
> 1000 | 5800 |  | O=C(N[C@@H]1CC[C@H]2C[C@H](N3CCN(c4ccccn4)CC3)CC[C@@H]2C1)c1ccccc1 |  | 14.3 | 
10.4 | 72.7 | 0.98 | O=C(N[C@@H]1CC[C@H]2C[C@@H](N3CCN(c4ccccn4)CC3)CC[C@@H]2C1)c1ccccc1 |  | 0.1 | 
240 | 1100 | 0.63 | O=C(N[C@H]1CC[C@H]2C[C@@H](N3CCN(c4ccccn4)CC3)CC[C@@H]2C1)c1ccccc1 |  | 6.9 | 

From ChEMBL document CHEMBL1127428, “Studies of the active conformation of a novel series of benzamide dopamine D2 agonists” (J Med Chem, 1994)
